Assay results as given in ChEMBL document CHEMBL1140444, “Synthesis and structure-activity relationships of novel anti-hepatitis C agents: N3,5'-cyclo-4-(beta-D-ribofuranosyl)-vic-triazolo[4,5-b]pyridin-5-one derivatives” (2005).

What was measured:
Huh-7 = experiment: Cytotoxic concentration against HCV RNA replication in a subgenomic replicon Huh7 cell line; format: functional; details: Homo sapiens
Hepatitis C virus = experiment: Effective concentration against HCV RNA replication in a subgenomic replicon Huh7 cell line; format: functional, Hepacivirus hominis; details: Huh-7
Method in brief: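 HCV replicon Clone A cells in log-phase growth exposed to various compound concentrations for 3 days. HCV RNA extracted and quantified by real-time PCR. EC90 is the concentration reducing HCV RNA by 90%.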

EC90 (Hepatitis C virus) [µM] | SMILES | CC50 (Huh-7) [µM]
> 100 | CCNc1cc(=O)n2c3c1nnn3C[C@H]1O[C@@H]2[C@H](O)C1O (single isomer, unassigned) | > 100
15.4 | Cc1cc(=O)n2c3c1nnn3C[C@H]1O[C@@H]2[C@H](O)C1O (single isomer, unassigned) | 22.6
86.1 | COCCNc1cc(=O)n2c3c1nnn3C[C@H]1O[C@@H]2[C@H](O)C1O (single isomer, unassigned) | 97.3
> 100 | CN(C)c1cc(=O)n2c3c1nnn3C[C@H]1O[C@@H]2[C@H](O)C1O (single isomer, unassigned) | > 100
7.4 | CNc1cc(=O)n2c3c1nnn3C[C@H]1O[C@@H]2[C@H](O)C1O (single isomer, unassigned) | 4.6
2.1 | O=c1c(Cl)cc2nnn3c2n1[C@@H]1O[C@H](C3)C(O)[C@H]1O (single isomer, unassigned) | 0.06
79.8 | O=c1ccc2nnn3c2n1[C@@H]1O[C@H](C3)C(O)[C@H]1O (single isomer, unassigned) | 30.6
10 | OC1[C@@H](O)[C@H]2O[C@@H]1Cn1nnc3ccc(=S)n2c31 (single isomer, unassigned) | 11.9
> 100 | CCCNc1cc(=O)n2c3c1nnn3C[C@H]1O[C@@H]2[C@H](O)C1O (single isomer, unassigned) | > 100
> 100 | CCCCNc1cc(=O)n2c3c1nnn3C[C@H]1O[C@@H]2[C@H](O)C1O (single isomer, unassigned) | > 100
> 100 | O=c1cc(NCCO)c2nnn3c2n1[C@@H]1O[C@H](C3)C(O)[C@H]1O (single isomer, unassigned) | > 100
1.9 | O=c1c(Br)cc2nnn3c2n1[C@@H]1O[C@H](C3)C(O)[C@H]1O (single isomer, unassigned) | 1.5
29.7 | Nc1cc(=O)n2c3c1nnn3C[C@H]1O[C@@H]2[C@H](O)C1O (single isomer, unassigned) | 74.2
> 100 | O=c1cc(NC2CC2)c2nnn3c2n1[C@@H]1O[C@H](C3)C(O)[C@H]1O (single isomer, unassigned) | > 100
> 100 | O=c1cc(NCCCO)c2nnn3c2n1[C@@H]1O[C@H](C3)C(O)[C@H]1O (single isomer, unassigned) | > 100
